pIC50: −log10 of the molar value.
Experiments:
HL-60 [1] = test: Cytotoxicity measured in HL-60 leukemic cells after a 24 hr incubation period.; format: functional, cell-based, Homo sapiens
Summary of the method: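 HL-60 cells kept in RPMI-1640 with 5% heat-inactivated FCS, penicillin/streptomycin and 2 mM L-glutamine, >90% viable before use. 10^6 cells/mL exposed 24 h to 2.5–160 μM (twofold steps). Viability by trypan blue exclusion, as % viable cells versus total control cells. IC50 taken as the concentration giving 50% mortality. Two experiments in triplicate; compounds with IC50 >30 μM tested once.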

[2] = Partition coefficient (logP); format: physicochemical; conditions: octanol/water
Summary of the method: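 Calculated rather than measured, for the C-1 chain including the ether O atom, by the Viswanadhan atom-based method.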

Rattus norvegicus = organism: Rattus norvegicus; test: Maximal non-erythrolytic concentration(MNEC) was measured in erythrocytes from rat citreated blood; format: functional
Summary of the method: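 Rat citrated-blood erythrocytes washed in HBSS and mixed 9:1 with test solution for 30 min at 37 °C. Lysis read spectrophotometrically at 546 nm. Value reported as the maximal concentration (μM) causing no erythrolysis.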

A-431 = test: Antiproliferative activity of compound was measured on human tumor cell line A431.; format: functional, cell-based
Summary of the method: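 Adherent cells trypsinized and seeded at 5000 cells/cm2, grown in RPMI-1640 with 10% heat-inactivated FCS and 2 mM L-glutamine. After 24 h, graded concentrations dissolved in complete medium were added for 48 h (final EtOH ≤0.2%). Cells fixed with 10% TCA and stained with 0.4% SRB in 1% acetic acid. Dye solubilized in 10 mM Tris pH 10.4 and read at 550 nm, background-corrected. IC50 from dose–response curves; two to five experiments, eight replicates each.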

K562 = test: Antiproliferative activity of compound was measured on human tumor cell line K-562.; format: functional, cell-based
Summary of the method: (§1)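 Suspension cells at 1 × 10^6 cells/mL in RPMI-1640 with 10% heat-inactivated FCS and 2 mM L-glutamine, 37 °C, 5% CO2. Incubated 120 h with graded ether lipid concentrations (final EtOH ≤0.2%), then counted electronically. IC50 from dose–response curves; two experiments in duplicate, average ± SD.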

HL-60 [3] = test: Antiproliferative activity of compound was measured on human tumor cell line HL-60.; format: functional, cell-based; summary of the method: as §1

Row | SMILES | logP ([2]; read-out: logP) | pIC50 (HL-60 [1]; Homo sapiens, HL-60, 24 h) | MNEC (Rattus norvegicus) [µM] | further results
1 | CCCCCCCCCCCC(CCCCCC)CCCCCCOCC(COP(=O)([O-])OCC[N+](C)(C)C)OC (stereo unspecified) |  | 4.30 | >200 | logP [2]: 9.08
2 | CCCCCCCCCCCCCCCCCCOCC(COCCCCC[N+](C)(C)C)OC.[Br-] (stereo unspecified) |  | 5.10 | 5 | 
3 | CCCCCCC(CCCCCC)CCCCCCCCCCCOCC(COP(=O)([O-])OCC[N+](C)(C)C)OC (stereo unspecified) |  | 4.34 | >200 | logP [2]: 9.08
4 | CCCCCCCCCCCCCCCCOP(=O)([O-])OCC[N+](C)(C)C [MILTEFOSINE] |  | 4.69 | 2 | 
5 | CCCCCCCCCCCCCCCCCCOCC(COP(=O)(O)OC[C@@H](N)C(=O)O)OC (stereo partly specified) |  | 4.60 | >200 | 
6 | CCCCCCCCCCCCCCCCC(=O)COCC(COP(=O)([O-])OCC[N+](C)(C)C)OC (stereo unspecified) | 6.29 | 5.46 | 5 | pIC50 (A-431; Homo sapiens, A-431): 4.85; pIC50 (K562; Homo sapiens, K562): 5.05; pIC50 (HL-60 [3]; Homo sapiens, HL-60): 5.89
7 | CCCCCCC(O)CCCCCCCCCCCOCC(COCCCCC[N+](C)(C)C)OC.[Br-] (stereo unspecified) |  | 4.59 | 50 | 
8 | CCCCCCC(=O)CCCCCCCCCCCOCC(COP(=O)(O)OC[C@@H](N)C(=O)O)OC (stereo partly specified) |  | 4.52 | >200 | 
9 | CCCCCCCCCCCC(=O)CCCCCCOCC(COCCCCC[N+](C)(C)C)OC.[Br-] (stereo unspecified) |  | 5.38 | 5 | 
10 | CCCCCCCCCCCC(=O)CCCCCCOCC(COP(=O)(O)OC[C@@H](N)C(=O)O)OC (stereo partly specified) |  | < 3.80 | >200 | 

More lines, main results first:

Row | logP ([2]; read-out: logP) | SMILES | pIC50 (HL-60 [1]; Homo sapiens, HL-60, 24 h) | MNEC (Rattus norvegicus) [µM] | further results
11 | 7.1 | CCCCCCCCCCCC(C)CCCCCCOCC(COP(=O)([O-])OCC[N+](C)(C)C)OC (stereo unspecified) | 5.05 | 5 | 
12 | 7.59 | COC(COCCCCCCCCCCCCCCCCc1ccccc1)COP(=O)([O-])OCC[N+](C)(C)C (stereo unspecified) | 4.88 | 10 | 
13 | 7.13 | CCCCCCCCC(CCCCCCOCC(COP(=O)([O-])OCC[N+](C)(C)C)OC)c1ccccc1 (stereo unspecified) | 4.51 | 5 | 
14 | 5.92 | CCCCCCC(=O)CCCCCCCCCCCOCC(COP(=O)([O-])OCC[N+](C)(C)C)OC (stereo unspecified) | 4.35 | 50 | pIC50 (A-431; Homo sapiens, A-431): 4.39; pIC50 (K562; Homo sapiens, K562): 4.07; pIC50 (HL-60 [3]; Homo sapiens, HL-60): 4.91
15 | 5.92 | CCCCCCCCCCCCCCC(=O)CCCOCC(COP(=O)([O-])OCC[N+](C)(C)C)OC (stereo unspecified) | 5.39 | 10 | pIC50 (A-431; Homo sapiens, A-431): 4.87; pIC50 (K562; Homo sapiens, K562): 4.98; pIC50 (HL-60 [3]; Homo sapiens, HL-60): 5.96
16 | 4.29 | COC(COCCCCCCCCCCC(=O)c1ccccc1)COP(=O)([O-])OCC[N+](C)(C)C (stereo unspecified) | < 3.80 | >200 | 
17 | 6.77 | CCCCCCCCCCCCCCCCCCOCC(COP(=O)([O-])OCC[N+](C)(C)C)OC (stereo unspecified) [EDELFOSINE] | 5.21 | 2 | pIC50 (A-431; Homo sapiens, A-431): 4.87; pIC50 (K562; Homo sapiens, K562): 5.21; pIC50 (HL-60 [3]; Homo sapiens, HL-60): 6.00
18 | 8.68 | CCCCCCCCC(CCCCCCCC)CCCCCCOCC(COP(=O)([O-])OCC[N+](C)(C)C)OC (stereo unspecified) | 4.28 | >200 | 
19 | 5.92 | CCCCCCCCCCCC(=O)CCCCCCOC[C@@H](COP(=O)([O-])OCC[N+](C)(C)C)OC | 5.23 | 20 | pIC50 (A-431; Homo sapiens, A-431): 4.71; pIC50 (A-431; a-431): 4.66; pIC50 (K562; Homo sapiens, K562): 4.40; pIC50 (K562; k562): 4.41; pIC50 (HL-60 [1]; hl-60): 4.95; pIC50 (HL-60 [3]; Homo sapiens, HL-60): 5.36; pIC50 (HL-60 [3]; hl-60): 5.52
20 | 5.51 | CCCCC(CCCC)CCCCCCOCC(COP(=O)([O-])OCC[N+](C)(C)C)OC (stereo unspecified) | 4.27 | 20 | 
21 | 5.92 | CCCCCCCCCCCC(=O)CCCCCCOCC(COP(=O)([O-])OCC[N+](C)(C)C)OC (stereo unspecified) | 5.04 | 20 | pIC50 (A-431; Homo sapiens, A-431): 4.68; pIC50 (K562; Homo sapiens, K562): 4.38; pIC50 (HL-60 [3]; Homo sapiens, HL-60): 5.52
22 | 4.7 | COC(COCCCCCCCCCCC(O)c1ccccc1)COP(=O)([O-])OCC[N+](C)(C)C (stereo unspecified) | < 3.80 | >200 | 
